In ChEMBL document CHEMBL3856220, “Synthesis and antileishmanial activity of C7- and C12-functionalized dehydroabietylamine derivatives” (Eur J Med Chem, 2016):
pIC50: −log10 of the molar value.

Experiments:
Leishmania infantum [1] = experiment: Leishmanicidal activity against amastigote form of Leishmania infantum MCAN/ES/96/BCN150 infected in mouse J774 cells after 48 hrs by resazurin dye-based fluorometric method; assay type: functional, cell-based; settings: MCAN/ES/96/BCN150, J774, 48 h
Method in brief: (§1)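 5×10^4 macrophages in RPMI-1640 infected with 5×10^5 promastigotes. L. infantum infection was 48 h at 37 °C; L. amazonensis was 24 h at 33 °C then 24 h at 37 °C. Free parasites washed off with RPMI-HEPES pH 7.4. Compound at 100–0.78 µg/mL (final), 48 h at 37 °C. Cells lysed with 0.02% SDS, then 3 days at 26 °C in Schneider's medium. Resazurin 3 h, fluorescence read. Triplicates; IC50 by probit analysis.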

[2] = Selectivity index, ratio of CC50 for mouse J774 cells to IC50 for promastigote form of Leishmania donovani MHOM/IN/80/DD8; assay type: functional
Method in brief: (§2)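 Selectivity index computed as CC50 from the J774 resazurin viability assay divided by IC50 from the matching promastigote or intracellular amastigote resazurin assay.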

[3] = Cytotoxicity against mouse J774 cells assessed as reduction of cell viability after 48 hrs by resazurin dye-based fluorometric method; assay type: toxicity
Method in brief: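 J774 murine macrophages grown in RPMI-1640 with 10% heat-inactivated FBS, penicillin/streptomycin, 37 °C, 5% CO2, and harvested mechanically at pre-confluence. Seeded at 5×10^4 cells/well and allowed to attach 2 h. Compound added at 100–0.78 µg/mL (1:2 series, final), 48 h exposure. Resazurin 2.5 mM (20 µL) then 3 h, fluorescence read. Triplicates. CC50 = 50% viability loss versus untreated.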

Leishmania guyanensis = experiment: Leishmanicidal activity against promastigote form of Leishmania guyanensis 141/93 after 48 hrs by resazurin dye-based fluorometric method; assay type: functional; settings: 141/93, 48 h
Method in brief: (§3)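 Promastigotes grown in Schneider's medium with 10% heat-inactivated FBS at 26 °C. 2.5×10^5 parasites/well. DMSO stocks at 100 mg/mL, diluted 1:2 in medium to final 100–0.78 µg/mL. 48 h at 26 °C, then 2.5 mM resazurin (20 µL) for 3 h. Fluorescence read at ex 535/em 590 nm, with growth inhibition corrected for signal-to-noise. Triplicates; IC50 by probit analysis.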

[4] = Selectivity index, ratio of CC50 for mouse J774 cells to IC50 for amastigote form of Leishmania infantum MCAN/ES/96/BCN150 infected in mouse J774 cells; assay type: functional; method in brief: as §2
[5] = Selectivity index, ratio of CC50 for mouse J774 cells to IC50 for promastigote form of Leishmania infantum MCAN/ES/96/BCN150; assay type: functional; method in brief: as §2
Leishmania amazonensis [6] = experiment: Leishmanicidal activity against promastigote form of Leishmania amazonensis MHOM/Br/79/Maria after 48 hrs by resazurin dye-based fluorometric method; assay type: functional; method in brief: as §3
[7] = Selectivity index, ratio of CC50 for mouse J774 cells to IC50 for promastigote form of Leishmania amazonensis MHOM/Br/79/Maria; assay type: functional; method in brief: as §2
Leishmania amazonensis [8] = experiment: Leishmanicidal activity against amastigote form of Leishmania amazonensis MHOM/Br/79/Maria infected in mouse J774 cells after 48 hrs by resazurin dye-based fluorometric method; assay type: functional, cell-based; settings: J774, 48 h; method in brief: as §1
Leishmania infantum [9] = experiment: Leishmanicidal activity against promastigote form of Leishmania infantum MCAN/ES/96/BCN150 after 48 hrs by resazurin dye-based fluorometric method; assay type: functional; settings: MCAN/ES/96/BCN150, 48 h; method in brief: as §3
Leishmania donovani [10] = experiment: Leishmanicidal activity against promastigote form of Leishmania donovani MHOM/IN/80/DD8 after 48 hrs by resazurin dye-based fluorometric method; assay type: functional; settings: MHOM/IN/80/DD8, 48 h; method in brief: as §3
[11] = Selectivity index, ratio of CC50 for mouse J774 cells to IC50 for promastigote form of Leishmania guyanensis 141/93; assay type: functional; method in brief: as §2
[12] = Selectivity index, ratio of CC50 for mouse J774 cells to IC50 for amastigote form of Leishmania amazonensis MHOM/Br/79/Maria infected in mouse J774 cells; assay type: functional; method in brief: as §2
Leishmania infantum [13] = experiment: Potency index, ratio of miltefosine IC50 to compound IC50 for amastigote form of Leishmania infantum MCAN/ES/96/BCN150 infected in mouse J774 cells; assay type: functional
Leishmania infantum [14] = experiment: Antileishmanial activity against amastigote form of Leishmania infantum MCAN/ES/2001/UCM-10 infected in mouse J774.2 cells after 72 hrs by Giemsa staining-based assay; assay type: functional, cell-based; settings: MCAN/ES/2001/UCM-10, J774.2, 72 h
Leishmania braziliensis = experiment: Antileishmanial activity against amastigote form of Leishmania braziliensis MHOM/BR/1975/M2904 infected in mouse J774.2 cells after 72 hrs by Giemsa staining-based assay; assay type: functional, cell-based; settings: MHOM/BR/75/M2904, J774.2, 72 h
Leishmania donovani [15] = experiment: Antileishmanial activity against promastigote form of Leishmania donovani after 48 hrs by Alamar blue assay; assay type: functional
Method in brief: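 Promastigotes grown at 26 °C in Schneider's insect medium with 10% heat-inactivated FBS and penicillin/streptomycin, seeded at 2.5×10^5/well. Exposed to 1:2 serial dilutions (100–0.78 µg/mL final; DMSO stocks) for 48 h at 26 °C, then 2.5 mM resazurin added for 3 h. Fluorescence read at 535/590 nm; inhibition relative to untreated minus background. Triplicates; IC50 by probit; miltefosine reference.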

Row | Structure (SMILES) | pIC50 (Leishmania infantum [1]) | Ratio CC50/IC50 [2] | CC50 at 48 h [3] [µM] | pIC50 (Leishmania guyanensis) | Ratio CC50/IC50 [4] | Ratio CC50/IC50 [5] | pIC50 (Leishmania amazonensis [6]) | Ratio CC50/IC50 [7] | pIC50 (Leishmania amazonensis [8]) | pIC50 (Leishmania infantum [9]) | pIC50 (Leishmania donovani [10]) | Ratio CC50/IC50 [11] | Ratio CC50/IC50 [12] | Ratio IC50 (Leishmania infantum [13]) | pIC50 (Leishmania infantum [14]) | pIC50 (Leishmania braziliensis) | pIC50 (Leishmania donovani [15])
1 | CC(C)c1cc2c(cc1[N+](=O)[O-])[C@@]1(C)CCC[C@@](C)(CNC(=O)c3ccccc3)[C@@H]1CC2=O | 4.76 | >37 | > 200 | 4.41 | >11 | >8 | 4.91 | >16 | 5.43 | 4.62 | 5.27 | >5 | >54 | – | – | – | –
2 | CC(C)c1ccc2c(c1)C(=O)C[C@H]1[C@](C)(CNC(=O)c3ccccc3)CCC[C@]21C | 5.60 | >50 | > 200 | 5.07 | >80 | >23 | 5.31 | >41 | 5.52 | 5.06 | 5.40 | >23 | >67 | 23 | – | – | –
3 | CC(C)c1cc2c(cc1[N+](=O)[O-])[C@@]1(C)CCC[C@@](C)(CNC(=O)c3ccccc3)[C@@H]1CC2 | 5.48 | >62 | > 200 | 4.02 | >61 | >18 | 4.68 | >10 | 5.46 | 4.95 | 5.49 | >2 | >57 | 18 | – | – | –
4 | CC(=O)NC[C@]1(C)CCC[C@]2(C)c3ccc(C(C)C)cc3CC[C@@H]12 | – | – | 21.6 | – | – | – | – | – | – | – | – | – | – | – | – | – | –
5 | CC(C)c1ccc2c(c1)CC[C@H]1[C@](C)(CNC(=O)c3ccccc3)CCC[C@]21C | 5.33 | >90 | > 200 | 4.69 | >42 | >64 | 5.43 | >54 | 5.30 | 5.51 | 5.66 | >10 | >40 | – | – | – | –
6 | COC(=O)C[C@@]1(C)CCC[C@]2(C)c3cc(O)c(C(C)C)cc3CC[C@@H]12 | – | – | – | – | – | – | – | – | – | – | – | – | – | – | 4.46 to 4.65 | 4.46 to 4.65 | –
7 | CC(=O)NC[C@]1(C)CCC[C@]2(C)c3ccc(C(C)C)cc3C(=O)C[C@@H]12 | – | – | 72.3 | – | – | – | – | – | – | – | – | – | – | – | – | – | –
8 | CC(=O)NC[C@]1(C)CCC[C@]2(C)c3ccc(C(C)C)cc3-c3[nH]c4ccc(F)cc4c3[C@@H]12 | – | 10.3 | 28.8 | – | – | 19.2 | 5.40 | 7.2 | – | 5.82 | 5.55 | – | – | – | – | – | –
9 | CC(=O)NC[C@]1(C)CCC[C@]2(C)c3cc([N+](=O)[O-])c(C(C)C)cc3C(=O)C[C@@H]12 | – | – | 39.2 | – | – | – | – | – | – | – | – | – | – | – | – | – | –
10 | COC(=O)C[C@]1(C)CCC[C@]2(C)c3cc(O)c(C(C)C)cc3CC[C@@H]12 | – | – | – | – | – | – | – | – | – | – | – | – | – | – | 4.46 to 4.65 | 4.46 to 4.65 | –
11 | CC(=O)NC[C@]1(C)CCC[C@]2(C)c3cc([N+](=O)[O-])c(C(C)C)cc3CC[C@@H]12 | – | – | 13.7 | – | – | – | – | – | – | – | – | – | – | – | – | – | –
12 | CC(C)c1ccc2c(c1)CC[C@H]1[C@](C)(CN)CCC[C@]21C | – | – | 14.5 | – | – | – | – | – | – | – | – | – | – | – | – | – | –
13 | CC(C)c1cc2c(cc1O)[C@@]1(C)CCCC(C)(C)[C@@H]1CC2 [FERRUGINOL] | – | – | – | – | – | – | – | – | – | – | – | – | – | – | – | – | 4.91
14 | CCCCCCCCCCCCCCCCOP(=O)([O-])OCC[N+](C)(C)C [MILTEFOSINE] | 4.24 | 909 | 136 | 4.74 | 2.3 | 40.1 | 4.32 | 2.9 | 4.78 | 5.47 | 6.82 | 7.5 | 8.2 | – | – | – | –
